Drawing on ChEMBL document CHEMBL4028810, “Synthesis and biological evaluation of novel chalcone derivatives as a new class of microtubule destabilizing agents” (Eur J Med Chem, 2017), this text covers IC50 and inhibition for 26 compounds.

Usually pIC50 stands for the IC50 on a negative log10 scale, so that one unit is a factor of ten.

pIC50: −log10 of the molar value. Calls of active or inactive are those of the source. No cut-off for these calls is given here.

Experiment [1] deals with SK-OV-3. Put plainly: Cytotoxicity against human SKOV3 cells after 48 hrs by MTT assay. Type of experiment: functional, cell-based. Conditions: SK-OV-3, 48 h. Summed up:
(§1)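 Log-phase cells were seeded at about 1 × 10⁵ cells/mL in 96-well plates and allowed to settle 12 h at 37 °C in 5% CO₂. Compounds were added at five concentrations for 48 h. Absorbance was read at dual wavelength 570/630 nm. Survival was expressed as a percentage of control, and IC50 was calculated by the Bliss method (n = 5). Each test was run in triplicate.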
Background: Formazan colour is commonly taken as a measure of viable cells.

The test system of experiment [2] is L02. Put plainly: Cytotoxicity against human HL7702 cells after 48 hrs by MTT assay. Conditions: L02, 48 h. Type of experiment: cell-based. Summed up:
as §1

For experiment [3], the system named is MGC-803. Put plainly: Cytotoxicity against human MGC803 cells after 48 hrs by MTT assay. Type of experiment: functional, cell-based. Particulars: MGC-803, 48 h. The essentials:
as §1

For experiment [4], the system named is NCI-H460. Put plainly: Cytotoxicity against human NCI-H460 cells after 48 hrs by MTT assay. Type of experiment: functional, cell-based. Particulars: NCI-H460, 48 h. Summed up: as §1
Experiment [5] relates to T-24. Put plainly: Cytotoxicity against human T24 cells after 48 hrs by MTT assay. Particulars: T-24, 48 h. Type of experiment: functional, cell-based. Summed up: as §1
For experiment [6], the system named is HepG2. The experiment is described as follows: Cytotoxicity against human HepG2 cells after 48 hrs by MTT assay. Type of experiment: functional, cell-based. Particulars: HepG2, 48 h. Summed up: as §1
The species named for experiment [7] is Sus scrofa. Put plainly: Inhibition of porcine brain tubulin polymerization at 15 uM measured at 1 min interval for 40 mins by spectrophotometric method. The essentials:
(§2)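 Purified brain tubulin, final 3.0 mg/mL, was added to start the reaction in 80 mM PIPES pH 6.9, 2.0 mM MgCl₂, 0.5 mM EGTA, 1 mM GTP and 10.2% glycerol, with the other components prewarmed to 37 °C. Compounds were tested at 10 or 15 µM. Polymerization at 37 °C was followed as absorbance at 340 nm over 40 min.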

For experiment [8], the species on record is Sus scrofa. Put plainly: Inhibition of porcine brain tubulin polymerization at 10 uM measured at 1 min interval for 40 mins by spectrophotometric method. The essentials:
as §2

Experiment [9] in a line: Cytotoxicity against human HeLa/TR cells after 48 hrs by MTT assay. Type of experiment: functional, cell-based. The essentials: as §1
Experiment [10] has as its system A549/TR. The experiment is described as follows: Cytotoxicity against human A549/TR cells after 48 hrs by MTT assay. Type of experiment: functional, cell-based. The essentials:
as §1

The subject of experiment [11] is HeLa. The experiment is described as follows: Cytotoxicity against human HeLa cells after 48 hrs by MTT assay. Type of experiment: functional, cell-based. Summed up: as §1

In the case of `COc1ccc(/C=C/C(=O)c2cc(OC)c(OC)c(OC)c2)cc1OCC(=O)Nc1ccc(C)cc1`, the negative logarithm of the IC50 (pIC50) is 4.99 in experiment [1]; < 4.30 in experiment [2]; 4.99 in experiment [3]; 5.11 in [4]; 4.94 in experiment [5]; 5.05 in [6].

For `COc1ccc(NC(=O)COc2cc(/C=C/C(=O)c3cc(OC)c(OC)c(OC)c3)ccc2OC)cc1`, the pIC50 in experiment [1] was 5.01; in experiment [2] it was < 4.30; in experiment [3], 5.07; in experiment [4], 5.15; in experiment [5] it was 5.03; in experiment [6], 5.12.

In the case of `COc1ccccc1NC(=O)COc1cc(/C=C/C(=O)c2cc(OC)c(OC)c(OC)c2)ccc1OC`, the pIC50 is 4.79 in experiment [1]; < 4.30 in experiment [2]; 4.83 in experiment [3]; 4.92 in [4]; 4.76 in experiment [5]; 4.87 in [6].

For the compound `COc1ccc(/C=C/C(=O)c2cc(OC)c(OC)c(OC)c2)cc1OCC(=O)Nc1ccc(Br)cc1`, the pIC50 in [1] was 4.88; in experiment [2], < 4.30; in [3], 4.89; in experiment [4], 4.99; in experiment [5], 4.94; in [6], 4.98.

Turning to `COc1ccccc1NC(=O)COc1cc(/C=C/C(=O)c2ccc(OC)c3c2OC(C)(C)C=C3)ccc1OC`, the pIC50 in experiment [1] is 5.08; in [2], < 4.30; in experiment [3], 5.17; in experiment [4] it was 5.26; in experiment [5], 5.11; in experiment [6] it was 5.13. In addition, in [7], the inhibition entry was “Active”.

Regarding `COc1ccc(/C=C/C(=O)c2cc(OC)c(OC)c(OC)c2)cc1OCC(=O)Nc1ccccc1F`, the pIC50 in experiment [1] was 5.02; in experiment [2], < 4.30; in experiment [3], 5.09; in [4], 5.17; in experiment [5], 4.97; in experiment [6] it was 5.12.

Turning to `COc1ccc(/C=C/C(=O)c2ccc(OC)c3c2OC(C)(C)C=C3)cc1OCC(=O)Nc1ccc(C)cc1`, the pIC50 is 5.02 in experiment [1]; < 4.30 in [2]; 5.08 in experiment [3]; 5.06 in experiment [4]; 4.99 in experiment [5]; 5.03 in experiment [6].

Consider `COc1ccc(/C=C/C(=O)c2cc(OC)c(OC)c(OC)c2)cc1OCC(=O)Nc1ccc(F)cc1`, for which the pIC50 in experiment [1] was 4.65; in [2], < 4.30; in experiment [3], 4.68; in experiment [4], 4.72; in [5], 4.61; in experiment [6], 4.67.

Turning to `COc1ccc(/C=C/C(=O)c2ccc(OC)c3c2OC(C)(C)C=C3)cc1OCC(=O)Nc1ccc(F)cc1`, the pIC50 in experiment [1] is 4.86; in experiment [2] it was < 4.30; in [3], 4.87; in [4] it was 4.85; in experiment [5], 4.75; in [6], 4.85.

Turning to `COc1ccc(/C=C/C(=O)c2ccc(OC)c3c2OC(C)(C)C=C3)cc1OCC(=O)Nc1ccccc1Cl`, the pIC50 in experiment [1] is 4.84; in experiment [2], < 4.30; in [3], 4.85; in [4] it was 4.89; in experiment [5] it was 4.81; in experiment [6], 4.93.

With `COc1ccc(/C=C/C(=O)c2cc(OC)c(OC)c(OC)c2)cc1OCC(=O)Nc1ccc(O)cc1`, the pIC50 in experiment [1] was < 4.30; in experiment [2] it was < 4.30; in [3], 4.44; in [4], < 4.30; in experiment [5] it was < 4.30; in experiment [6], < 4.30.

For the compound `COc1ccc(/C=C/C(=O)c2ccc(OC)c3c2OC(C)(C)C=C3)cc1OCC(=O)Nc1ccc(O)cc1`, the pIC50 in experiment [1] was 4.84; in experiment [2] it was < 4.30; in experiment [3], 4.68; in experiment [4], 4.75; in experiment [5], 4.74; in experiment [6], 4.81.

`COc1ccc(/C=C/C(=O)c2cc(OC)c(OC)c(OC)c2)cc1OCC(=O)Nc1ccccc1Br`: the pIC50 in experiment [1] was 4.78; in experiment [2], < 4.30; in experiment [3] it was 4.84; in [4] it was 4.99; in experiment [5], 4.72; in experiment [6], 4.82.

As to `COc1ccc(/C=C/C(=O)c2ccc(OC)c3c2OC(C)(C)C=C3)cc1OCC(=O)Nc1ccccc1F`, the pIC50 in experiment [1] was 4.73; in [2], < 4.30; in [3], 4.69; in [4] it was 4.77; in [5], 4.76; in experiment [6], 4.72.

With `COc1ccc(/C=C/C(=O)c2ccc(OC)c3c2OC(C)(C)C=C3)cc1OCC(=O)Nc1ccccc1C`, the pIC50 in experiment [1] was 5.00; in experiment [2] it was < 4.30; in [3], 4.99; in experiment [4] it was 5.10; in experiment [5], 5.01; in experiment [6], 5.03.

Regarding `COc1ccc(NC(=O)COc2cc(/C=C/C(=O)c3ccc(OC)c4c3OC(C)(C)C=C4)ccc2OC)cc1`, the pIC50 was 5.04 in [1]; < 4.30 in experiment [2]; 5.17 in [3]; 5.07 in experiment [4]; 5.02 in experiment [5]; 5.05 in [6].

For `CC(=O)O[C@H]1C(=O)[C@@]2(C)[C@H]([C@H](OC(=O)c3ccccc3)[C@]3(O)C[C@H](OC(=O)[C@H](O)[C@@H](NC(=O)c4ccccc4)c4ccccc4)C(C)=C1C3(C)C)[C@]1(OC(C)=O)CO[C@@H]1C[C@@H]2O` [PACLITAXEL], the inhibition entry in [8] is “Active”. Further, the pIC50 in experiment [9] is 5.82; in experiment [10], 5.82; in experiment [11], 8.09.

On to `COc1ccc(/C=C/C(=O)c2cc(OC)c(OC)c(OC)c2)cc1OCC(=O)Nc1ccccc1C`, for which the pIC50 is 4.55 in [1]; < 4.30 in experiment [2]; 4.55 in experiment [3]; 4.64 in experiment [4]; 4.57 in experiment [5]; 4.58 in [6].

On to `COc1ccc(/C=C\c2cc(OC)c(OC)c(OC)c2)cc1O`, for which the inhibition result in experiment [8] was “Active”.

`COc1ccc(/C=C/C(=O)c2cc(OC)c(OC)c(OC)c2)cc1OCC(=O)Nc1ccc(Cl)cc1`: the negative logarithm of the IC50 (pIC50) in experiment [1] is 4.57; in experiment [2], < 4.30; in experiment [3], 4.58; in experiment [4], 4.70; in experiment [5], 4.66; in experiment [6] it was 4.69.

For the compound `COc1ccc(/C=C/C(=O)c2ccc(OC)c3c2OC(C)(C)C=C3)cc1OCC(=O)Nc1ccccc1Br`, the pIC50 in [1] was 4.52; in experiment [2], < 4.30; in experiment [3], 4.49; in experiment [4] it was 4.70; in experiment [5] it was 4.63; in [6], 4.56.

In the case of `COc1ccc(/C=C/C(=O)c2cc(OC)c(OC)c(OC)c2)cc1OCC(=O)Nc1ccccc1`, the pIC50 in experiment [1] is 4.97; in experiment [2], < 4.30; in experiment [3], 4.84; in experiment [4], 4.95; in [5] it was 4.90; in experiment [6] it was 4.99.

With `COc1ccc(/C=C/C(=O)c2ccc(OC)c3c2OC(C)(C)C=C3)cc1OCC(=O)Nc1ccc(Br)cc1`, the pIC50 is 4.72 in experiment [1]; < 4.30 in experiment [2]; 4.76 in experiment [3]; 4.69 in [4]; 4.70 in experiment [5]; 4.64 in [6].

Regarding `COc1ccc(/C=C/C(=O)c2ccc(OC)c3c2OC(C)(C)C=C3)cc1OCC(=O)Nc1ccc(Cl)cc1`, the pIC50 in experiment [1] is 4.70; in [2], < 4.30; in experiment [3], 4.71; in experiment [4] it was 4.89; in experiment [5], 4.77; in experiment [6], 4.81.

As for `COc1ccc(/C=C/C(=O)c2ccc(OC)c3c2OC(C)(C)C=C3)cc1` [MILLEPACHINE], the pIC50 in [1] was 5.01; in experiment [2] it was 4.60; in experiment [3], 4.96; in experiment [4], 5.12; in [5], 4.96; in experiment [6], 5.34.

Consider `COc1ccc(/C=C/C(=O)c2ccc(OC)c3c2OC(C)(C)C=C3)cc1OCC(=O)Nc1ccccc1`, for which the pIC50 in experiment [1] is 4.68; in experiment [2] it was < 4.30; in experiment [3], 4.74; in experiment [4] it was 4.76; in experiment [5], 4.68; in [6], 4.69.
